From ChEMBL document CHEMBL1131238, “Investigation of the N-substituent conformation governing potency and mu receptor subtype-selectivity in (+)-(3R, 4R)-dimethyl-4-(3-hydroxyphenyl)piperidine opioid antagonists” (J Med Chem, 1998)

What was measured:
Mu-type opioid receptor [1] = target: Mu-type opioid receptor (Cavia porcellus, UniProt P97266); assay: The compound was tested for antagonist activity by selective inhibition of [35S]GTP-gamma-S, binding to Opioid receptor mu 1 in Guinea pig caudate stimulated by DAMGO[mu]; type: functional
Sequence of Mu-type opioid receptor (Cavia porcellus, UniProt P97266) (P97266 whole entry): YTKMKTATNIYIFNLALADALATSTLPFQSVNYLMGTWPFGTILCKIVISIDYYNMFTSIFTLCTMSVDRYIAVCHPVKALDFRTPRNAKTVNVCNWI
In short: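 Guinea pig caudate putamen membranes (10 μg/tube) in 50 mM Tris-HCl pH 7.7, 0.1% BSA. Final: 100 mM NaCl, 5 mM MgCl2, 1 mM EDTA, 1 mM DTT, 100 μM GDP, 0.05–0.1 nM [35S]GTP-γ-S, agonist 500 nM or 10 μM, ≥10 antagonist concentrations; 4 h, filtration.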

[2] = target: T1, Kappa-type opioid receptor (Cavia porcellus, UniProt P41144); assay: Inhibition of [3H]U-69593 binding to Opioid receptor kappa 1 of guinea pig membranes
T1 sequence (P41144 whole entry): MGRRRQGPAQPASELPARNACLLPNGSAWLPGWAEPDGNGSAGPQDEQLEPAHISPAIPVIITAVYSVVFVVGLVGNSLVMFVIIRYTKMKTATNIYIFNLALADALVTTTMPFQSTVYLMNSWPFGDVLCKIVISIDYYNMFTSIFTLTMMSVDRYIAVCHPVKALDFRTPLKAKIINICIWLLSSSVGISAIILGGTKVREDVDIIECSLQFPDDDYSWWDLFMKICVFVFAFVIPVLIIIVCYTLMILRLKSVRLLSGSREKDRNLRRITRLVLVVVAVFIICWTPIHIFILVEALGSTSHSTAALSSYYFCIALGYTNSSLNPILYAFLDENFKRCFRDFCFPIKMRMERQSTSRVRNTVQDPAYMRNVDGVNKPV

[3] = target: Delta-type opioid receptor (Rattus norvegicus, UniProt P33533); assay: Inhibition of [3H]-DADLE binding to Opioid receptor delta 1 of rat brain membranes; type: cell membranes, Membrane
Sequence of Delta-type opioid receptor (P33533 whole entry): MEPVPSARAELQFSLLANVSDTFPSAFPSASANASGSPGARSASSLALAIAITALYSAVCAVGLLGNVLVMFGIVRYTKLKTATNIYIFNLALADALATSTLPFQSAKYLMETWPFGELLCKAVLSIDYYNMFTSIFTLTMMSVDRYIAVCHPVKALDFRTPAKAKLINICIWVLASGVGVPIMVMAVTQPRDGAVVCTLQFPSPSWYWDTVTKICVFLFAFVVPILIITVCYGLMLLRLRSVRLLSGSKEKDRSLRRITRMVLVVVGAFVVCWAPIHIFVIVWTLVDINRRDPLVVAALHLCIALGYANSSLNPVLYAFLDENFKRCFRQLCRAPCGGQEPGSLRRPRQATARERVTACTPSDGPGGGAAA

[4] = target: T1, Kappa-type opioid receptor; assay: The compound was tested for antagonist activity by selective inhibition of [35S]GTP-gamma-S, binding in Guinea pig caudate stimulated by U69,593 to Opioid receptor kappa 1; type: functional
Mu-type opioid receptor [5] = target: Mu-type opioid receptor (Rattus norvegicus, UniProt P33535); assay: Inhibition of [3H]DAMGO binding to Opioid receptor mu 1 of rat brain membranes; type: cell membranes, Membrane
Sequence of Mu-type opioid receptor (Rattus norvegicus, UniProt P33535) (P33535 whole entry): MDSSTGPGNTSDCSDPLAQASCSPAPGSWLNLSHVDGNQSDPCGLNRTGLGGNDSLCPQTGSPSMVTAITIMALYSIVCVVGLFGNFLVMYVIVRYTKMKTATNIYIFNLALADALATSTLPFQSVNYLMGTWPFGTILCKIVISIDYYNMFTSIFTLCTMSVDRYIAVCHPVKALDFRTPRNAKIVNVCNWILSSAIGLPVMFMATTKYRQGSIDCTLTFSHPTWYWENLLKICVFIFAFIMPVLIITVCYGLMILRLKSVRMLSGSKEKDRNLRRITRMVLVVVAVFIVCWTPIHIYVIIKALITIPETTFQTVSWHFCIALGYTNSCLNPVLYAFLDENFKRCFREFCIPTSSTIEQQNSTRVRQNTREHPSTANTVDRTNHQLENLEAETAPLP

Work on `C[C@H]1CN(C/C=C/c2ccccc2Cl)CC[C@@]1(C)c1cccc(O)c1` yielded a Ki (Mu-type opioid receptor [1]) of 0.026 nM, a Ki [2] of 35.8 nM and a Ki [3] of 168 nM. The Ki [4] was 0.567 nM and the Ki (Mu-type opioid receptor [5]) was 1.12 nM.
With `C[C@H]1CN(C/C=C\c2ccccc2)CC[C@@]1(C)c1cccc(O)c1` the Ki [2] was 298 nM, the Ki [3] was 931 nM and the Ki (Mu-type opioid receptor [5]) was 11.4 nM.
With `C[C@H]1CN(Cc2cc3ccccc3s2)CC[C@@]1(C)c1cccc(O)c1` the Ki [2] was > 690 nM, the Ki [3] was 1580 nM and the Ki (Mu-type opioid receptor [5]) was 21.2 nM.
Molecule `C[C@H]1CN(CC[C@H](O)C2CCCCC2)CC[C@@]1(C)c1cccc(O)c1` has a Ki (Mu-type opioid receptor [1]) of 0.021 nM, a Ki [2] of 28 nM and a Ki [3] of 198 nM. For the same molecule, the Ki [4] was 0.33 nM and the Ki (Mu-type opioid receptor [5]) was 0.32 nM.
For `C[C@H]1CN(C2CCCCC2)CC[C@@]1(C)c1cccc(O)c1`, the Ki [2] was 315 nM, the Ki [3] was > 7300 nM and the Ki (Mu-type opioid receptor [5]) was 1280 nM.
`C[C@H]1CN(Cc2cc3ccccc3o2)CC[C@@]1(C)c1cccc(O)c1` was tested, and the Ki [2] was > 690 nM, the Ki [3] was 1450 nM and the Ki (Mu-type opioid receptor [5]) was 22.2 nM.
In the case of `C[C@H]1CN(C[C@@H]2C[C@H]2c2ccccc2)CC[C@@]1(C)c1cccc(O)c1`, the Ki [2] is reported as 81.8 nM, the Ki [3] is reported as 709 nM and the Ki (Mu-type opioid receptor [5]) is reported as 1.75 nM.
Work on `C[C@H]1CN(C/C=C/c2ccccc2)CC[C@@]1(C)c1cccc(O)c1` yielded a Ki (Mu-type opioid receptor [1]) of 0.039 nM, a Ki [2] of 122 nM and a Ki [3] of 322 nM. It also gave a Ki [4] of 1.04 nM and a Ki (Mu-type opioid receptor [5]) of 0.74 nM.
With `C[C@H]1CN(C2CCCC(O)(c3ccccc3)C2)CC[C@@]1(C)c1cccc(O)c1` (stereo partly drawn) the Ki [2] was 674 nM, the Ki [3] was > 7300 nM and the Ki (Mu-type opioid receptor [5]) was 203 nM.
`Cc1ccccc1/C=C/CN1CC[C@@](C)(c2cccc(O)c2)[C@@H](C)C1` was tested, and the Ki (Mu-type opioid receptor [1]) was 0.013 nM, the Ki [2] was 38.9 nM and the Ki [3] was 142 nM. The Ki [4] was 0.17 nM and the Ki (Mu-type opioid receptor [5]) was 0.86 nM.
In the case of `C[C@H]1CN(C2CCCC(O)C2)CC[C@@]1(C)c1cccc(O)c1` (stereo partly drawn), the Ki [2] is reported as 1150 nM and the Ki [3] is reported as > 7300 nM.
In the case of `C[C@H]1CN(C2CCCC2)CC[C@@]1(C)c1cccc(O)c1`, the Ki [2] is reported as 199 nM, the Ki [3] is reported as > 7300 nM and the Ki (Mu-type opioid receptor [5]) is reported as 444 nM.
